# Bioassay records (PubChem BioAssay)
# HTRA1 inhibitor = HTRA1 serine protease inhibitors, primary screen, biochemical, fluorescence polarization, HTS. recombinant HTRA1, FP-rhodamine activity-based probe. 340,000 tested, 0.5% active. Q92743. inhibition, % at 5.96 µM. AID 504803, 2011; in the data active = inhibition above about 36%
# JMJD2C inh = inhibitors of GASC-1 histone demethylase, primary screen, biochemical, fluorescence, DELFIA europium; GST-JMJD2C(1-420) H3K9me3 demethylation; 330,000 tested, 0.069% active; inhibition, % at 2.35 µM;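 active = more than half of a compound's replicate wells show inhibition beyond 50%, single wells judged on their own value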;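 note: signal counts dimethyl H3K9 product captured on neutravidin plate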
# SIAE inh = human SIAE inhibitors, primary screen, biochemical, fluorescence polarization, FP-Rh probe, 1536-well HTS. Sialate O-acetylesterase (Homo sapiens), Q9HAT2. AID 1053197, 2014. inhibition, % at 9.66 µM. 370,000 tested, 0.69% active. SIAE FP-Rh probe binding;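 active = inhibition above a cutoff: mean of compounds within the control limits plus 3 SD of those, cut at about 17% in these data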
# ABHD4 inh = ABHD4 inhibitors, primary screen, biochemical, fluorescence polarization, mouse. (Lyso)-N-acylphosphatidylethanolamine lipase (Mus musculus), Q8VD66. purified mABHD4, FP-Rh probe fluorescence polarization. inhibition, % at 8.92 µM. 370,000 tested, 0.54% active;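 active = inhibition exceeding the mean over every tested compound plus 3 SD, cut at about 30% in these data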
# Target sequence (Q8VD66 whole entry, looked up): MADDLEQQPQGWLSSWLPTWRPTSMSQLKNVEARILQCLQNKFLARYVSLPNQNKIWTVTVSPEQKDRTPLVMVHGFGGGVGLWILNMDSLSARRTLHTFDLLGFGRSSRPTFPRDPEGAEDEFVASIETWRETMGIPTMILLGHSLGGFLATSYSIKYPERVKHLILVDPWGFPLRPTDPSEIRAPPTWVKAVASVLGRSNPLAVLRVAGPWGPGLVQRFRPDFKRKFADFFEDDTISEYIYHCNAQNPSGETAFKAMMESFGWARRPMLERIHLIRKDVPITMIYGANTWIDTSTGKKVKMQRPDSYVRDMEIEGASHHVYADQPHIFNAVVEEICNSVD
#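 Assay system: wild-type mouse ABHD4 protein; compound: single nominal dose of 8.92 µM, 0.89% DMSO final; schedule: 45 min + 60 min at 25 °C; measured by: FP readout, ex 525 nm / em 598 nm; evaluation: % inhibition of FP-Rh probe binding versus controls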
# PRMT1 inh = PRMT1 methyltransferase inhibitors, primary screen, biochemical, fluorescence polarization; inhibition, % at 2.79 µM; 370,000 tested, 1.3% active; recombinant PRMT1, activity-based probe fluorescence polarization; AID 652257, 2013; Protein arginine N-methyltransferase 1 (Homo sapiens), Q99873;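 active = inhibition above about 21% made by adding two undisclosed values, limit read from the data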
# HTRA1 inh conf = HTRA1 protease inhibitors, retest, confirmation, biochemical, fluorescence polarization. inhibition, % at 5.96 µM. 1,600 tested, 66% active. recombinant HTRA1, FP-rhodamine activity-based probe. shares compounds with HTRA1 inhibitor;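 active = mean inhibition over three repeats above a set limit taken from the earlier primary screen, cut at about 37% in these data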;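 note: inhibitors block probe binding so polarization drops and inhibition rises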
# Hits are given with their value; – = inactive; ? = inconclusive; · = no result shown. This is a sample that favours compounds with a hit; in the whole collection about 2.4% have one here.
SMILES,HTRA1 inhibitor,JMJD2C inh,SIAE inh,ABHD4 inh,PRMT1 inh,others
Cc1c(Cc2ccccc2)c(=O)oc2cc(O)ccc12,–,–,–,–,–,
O=C(NCC1CCN(C(=O)C(=O)c2cc3ccccc3o2)CC1)c1ccc2c(c1)OCO2,·,·,–,–,–,
COC(=O)[C@@H]1N=C(c2ccc(OC)cc2)O[C@]12C(=O)N(Cc1cn(-c3ccccc3)nn1)c1cccc(Cl)c12,·,·,–,–,–,
NC(=Nc1nc(-c2ccccn2)cc2ccccc12)c1ccccn1,69,·,–,–,–,HTRA1 inh conf=78
CCOc1ccc(-n2ccnc(SCC(=O)NCCc3ccccc3)c2=O)cc1,–,–,–,–,–,
Cc1c(Cl)cccc1NC(=O)CC1SCCNC1=O (stereo not drawn),–,?,–,–,–,
Cc1ccc2c(c1)c(C)cc[n+]2Cc1ccccc1,42,–,–,–,–,HTRA1 inh conf=–
COc1ccc(C2C(C(=O)Nc3cc(OC)ccc3OC)CCC(=O)N2c2ccc(OC)cc2)cc1 (stereo not drawn),·,·,–,–,–,
CCCN(CC1CC1)c1nc(C)nc2c1nnn2Cc1ccccc1,·,·,–,–,–,
CCCCC(=O)NC(c1ccccc1Cl)c1ccc2cccnc2c1O (stereo not drawn),57,–,–,–,–,HTRA1 inh conf=52
O=C(c1ccc(NS(=O)(=O)c2ccccc2)cc1)N1CCN(c2ccccc2)CC1,–,·,–,–,–,
Cc1cc(-c2cc(-c3ccc(Cl)cc3)nc(N)c2C#N)co1,–,–,–,–,39,
CCc1ccc2c(c1)C1(NN=C(c3cccc4ccccc34)S1)C(=O)N2 (stereo not drawn),55,–,–,–,–,
CCc1cc(=O)oc2cc(C)cc(OC(=O)c3ccco3)c12,48,–,–,–,–,HTRA1 inh conf=–
C=CCN1CCc2c(cc(O)c(O)c2Br)[C@@H](c2ccccc2)C1,51,–,–,–,–,HTRA1 inh conf=68
Cc1cc[n+](-c2[nH]c(=O)sc2/C=N/N=C(\[O-])c2ccncc2)cc1C,–,–,–,–,–,
Nc1[nH]c2cc(Cl)ccc2c1C(=O)N1CCOCC1,·,·,–,–,–,
CCc1ccc(C(=O)NNc2ccc(F)cc2F)cc1,–,–,–,–,–,
C=CCN(CC#CCN(C)C(=O)c1cccn1C(=O)OC(C)(C)C)Cc1ccc(OC)cc1OC,·,·,–,–,–,
CC(=O)C(C(C)=O)c1c(Cl)c(O)c(O)c2c(C(=O)c3ccccc3)coc12,65,–,–,43,79,HTRA1 inh conf=82
COc1ccc(NC(=O)CSc2nnc(-c3ccccc3C)n2N)cc1,–,–,–,–,21,
COc1cc(OC)cc(C(=O)NCC(=O)Nc2ccc(-c3ccccc3)cc2)c1,–,–,–,–,–,
COc1cc2c(-c3ccc4cc[nH]c4c3)c(-c3ccc(C#N)cc3)oc(=O)c2cc1OC,–,–,–,–,–,
O=C1CN(C(=O)CSc2ccccn2)c2ccccc2N1,–,–,–,–,–,
Nc1sc2c(c1C(=O)NC1CC1)CCCC2,47,–,–,–,–,HTRA1 inh conf=–
SMILES,HTRA1 inhibitor,JMJD2C inh,SIAE inh,ABHD4 inh,PRMT1 inh,others
O=C(CSC1=NC(=O)C(Cc2ccccc2)C(=O)N1)NC1CCCCC1 (stereo not drawn),–,–,–,–,–,
O=C(NCc1ccccc1)OCCCN1C(=O)CCC12CCCCC2,·,·,–,–,–,
CCC(=O)NC(c1ccc(OC)cc1)c1cc(Cl)c2cccnc2c1O (stereo not drawn),59,–,–,–,–,HTRA1 inh conf=73
CCc1nnc2n1N=C(c1ccc(Cl)cc1)CS2,–,–,–,–,–,
CC(C)C[C@@H]1COc2cc(N3CCCC3)ccc2S(=O)(=O)N1C,·,·,–,–,–,
CCCC(=O)NC(c1cccs1)c1cc([N+](=O)[O-])c2cccnc2c1O (stereo not drawn),36,–,–,–,–,HTRA1 inh conf=51
O=C(/C=C/c1ccccc1Cl)c1ccccc(=O)c1O,44,–,–,–,–,HTRA1 inh conf=46
Cc1cccc(Nc2n[nH]c(=S)s2)c1C,–,–,–,–,24.4,
COc1ccc([C@H]2OC(=O)C[C@H]2C(=O)N2CCN(C(=O)C3CCCO3)CC2)cc1OC (stereo partly drawn),·,·,–,–,–,
O=C1c2ccccc2C(=O)N1Nc1ccccc1,–,–,–,–,–,
CCC(=O)N1CCCC(C)(C(=O)Nc2nccc3ccccc23)C1 (stereo not drawn),·,·,–,–,–,
Cc1ccc(-c2nnc(SCC(=O)Nc3ccc(Oc4ccccc4)cc3)n2-c2ccc(Cl)cc2)cc1,·,·,–,–,–,
C(=N\Nc1nc2ccccc2[nH]1)/c1cccc2cccnc12,49,–,–,–,–,HTRA1 inh conf=54
O=C(COC(=O)c1ccc([N+](=O)[O-])s1)Nc1ncc(C(F)(F)F)cc1Cl,38,–,–,–,–,HTRA1 inh conf=63
O=C(C=C(O)c1ccc(Cl)cc1)C(=O)NNC(=O)C(O)(c1ccccc1)c1ccccc1,41,·,–,–,–,HTRA1 inh conf=36
Oc1ccc(C23CC4CC(CC(C4)C2)C3)cc1O,59,–,–,–,–,HTRA1 inh conf=81
CCC(=O)N1CCc2cc(Br)cc(S(=O)(=O)CC(=O)OC)c21,–,99.1,·,·,·,
CCCCC(=O)NC(c1ccco1)c1cc(Cl)c2cccnc2c1O (stereo not drawn),59,–,–,–,–,HTRA1 inh conf=65
CC(=O)c1cccc(N(C(=O)CNC(=O)c2ccco2)C(C(=O)NC2CCCC2)c2ccc(C)o2)c1 (stereo not drawn),–,–,–,–,–,
CCCCC(=O)Nc1ccc(N2CCCC2)cc1,44,–,–,–,–,HTRA1 inh conf=38
CN1C(=O)CC(Nc2cccc3cccc(N)c23)C1=O (stereo not drawn),39,–,·,·,·,HTRA1 inh conf=–
S=C(N=Nc1ccccc1)NNc1ccccc1,43,–,–,–,–,HTRA1 inh conf=43
Cc1ccc(N2C(=O)c3ccccc3C2C(=O)c2ccc(O)cc2O)cc1 (stereo not drawn),–,–,–,–,24,
CCOc1cc(NC(=S)Nc2cccc(C)c2)c(OCC)cc1NC(=O)CC(C)C,–,·,–,–,23.9,
NNC(=O)c1oc2nc(-c3ccccc3)cc(-c3ccccc3)c2c1N,47,–,–,–,–,HTRA1 inh conf=–
c1ccc(-c2nnc(-c3ccccn3)nc2NC2CCCCC2)cc1,65,–,–,–,–,HTRA1 inh conf=80
CCOc1ccc(-c2nc(C#N)c(NCc3ccc4c(c3)OCO4)o2)cc1,–,–,18,–,–,
COc1cc(/C=N/Nc2cccc(C)c2)ccc1OC(=O)c1cccs1,–,–,–,–,–,
S=c1[nH]c2nc(Cl)c(Cl)nc2[nH]1,–,·,–,–,–,
